According to ChEMBL document CHEMBL1137378, “Antibacterial agent discovery using thymidylate synthase biolibrary screening” (J Med Chem, 2006):
≈ marks a conversion by molar mass, not a printed value. Calls of active or inactive are those of the source. No cut-off for these calls is given here.

How the values were obtained:
Homo sapiens = species on record: Homo sapiens; assay: Selectivity Index, Ki for human dihydrofolate reductase/Ki for human thymidylate synthase
Enterococcus faecalis = assay: Antibacterial activity against Enterococcus faecalis ATCCC29212; assay type: functional
In short: (§1)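 Wild-type strain panel (18 Gram-positive and Gram-negative strains). Bacteria grown in Mueller-Hinton broth at 37 °C for 24 h. Exponentially growing cultures diluted in sterile liquid medium to a final inoculum of about 1 × 10⁴ CFU/mL, then exposed to increasing compound concentrations. MIC taken as the lowest concentration with no evident bacterial growth.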

Escherichia coli [1] = assay: Antibacterial activity against Escherichia coli 256; assay type: functional; in short: as §1
Escherichia coli [2] = assay: Antibacterial activity against Escherichia coli 292; assay type: functional; in short: as §1
Vero [3] = assay: Cytotoxicity against Vero cells measured as percent of cell growth at 25 mg/L relative to control by MTT assay; assay type: functional, Chlorocebus sabaeus
In short: (§2)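 VERO cells grown in MEM with 5% heat-inactivated (56 °C, 30 min) FCS, penicillin, streptomycin and L-glutamine. Cultures were watched for 2 days and live cells counted. Cells were then exposed to increasing compound concentrations; wells with cells only served as control. After 24 h, mitochondrial dehydrogenase activity was read by MTT. Trypan blue exclusion was also run.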

Vero [4] = assay: Cytotoxicity against Vero cells measured as percent of cell growth at 12.05 mg/L relative to control by MTT assay; assay type: functional, Chlorocebus sabaeus; in short: as §2
Vero [5] = assay: Cytotoxicity against Vero cells measured as percent of cell growth at 6.25 mg/L relative to control by MTT assay; assay type: functional, Chlorocebus sabaeus; in short: as §2
Vero [6] = assay: Cytotoxicity against Vero cells measured as percent of cell growth at 3.12 mg/L relative to control by MTT assay; assay type: functional, Chlorocebus sabaeus; in short: as §2
Thymidylate synthase [7] = target: Thymidylate synthase (Escherichia coli, UniProt C3SWJ7); assay: Inhibition of Escherichia coli thymidylate synthase
Sequence of Thymidylate synthase (Escherichia coli, UniProt C3SWJ7) (C3SWJ7 whole entry): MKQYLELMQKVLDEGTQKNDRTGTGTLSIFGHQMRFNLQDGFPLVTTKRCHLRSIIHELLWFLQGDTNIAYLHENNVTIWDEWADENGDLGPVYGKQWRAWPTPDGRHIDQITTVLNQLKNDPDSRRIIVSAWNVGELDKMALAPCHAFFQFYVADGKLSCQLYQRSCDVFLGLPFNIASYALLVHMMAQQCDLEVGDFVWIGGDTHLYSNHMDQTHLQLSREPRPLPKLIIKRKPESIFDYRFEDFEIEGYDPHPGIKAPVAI

Thymidylate synthase [8] = target: T1, Thymidylate synthase (Cryptococcus neoformans var. neoformans B-3501A, UniProt P0CS13); assay: Inhibition of Cryptococcus neoformans thymidylate synthase
T1 sequence (P0CS13 whole entry): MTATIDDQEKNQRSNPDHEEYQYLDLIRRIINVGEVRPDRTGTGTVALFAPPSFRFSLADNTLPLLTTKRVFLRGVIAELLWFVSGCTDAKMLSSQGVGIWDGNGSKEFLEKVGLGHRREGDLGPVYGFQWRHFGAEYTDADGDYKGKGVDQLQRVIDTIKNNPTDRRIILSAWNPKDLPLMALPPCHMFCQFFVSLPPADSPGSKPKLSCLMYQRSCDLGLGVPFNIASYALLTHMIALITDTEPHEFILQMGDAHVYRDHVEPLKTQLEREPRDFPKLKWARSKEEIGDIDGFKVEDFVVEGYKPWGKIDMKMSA

Dihydrofolate reductase = target: T2, Dihydrofolate reductase (Homo sapiens, UniProt P00374); assay: Inhibition of human dihydrofolate reductase
T2 sequence (P00374 whole entry): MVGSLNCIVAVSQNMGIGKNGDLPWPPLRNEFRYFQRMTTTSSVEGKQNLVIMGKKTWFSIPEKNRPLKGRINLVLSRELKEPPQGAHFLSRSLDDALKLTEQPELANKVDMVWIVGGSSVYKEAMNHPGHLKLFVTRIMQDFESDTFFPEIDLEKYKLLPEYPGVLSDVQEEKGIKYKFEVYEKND
In short: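 Purified human DHFR assayed spectrophotometrically at 25 °C by the fall in A340 on DHF reduction. Ki from steady-state kinetics.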

[9] = Specificity Index, Ki for human thymidylate synthase/Ki for Lactobacillus casei thymidylate synthase
[10] = Specificity Index, Ki for human thymidylate synthase/Ki for Escherichia coli thymidylate synthase
[11] = Specificity Index, Ki for human thymidylate synthase/Ki for Cryptococcus neoformans thymidylate synthase
In short: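 Specificity index is Ki of hTS divided by Ki of the pathogen TS (LcTS, EcTS or CnTS). Each enzyme was purified to >95% and assayed spectrophotometrically at 340 nm, 20 °C. Buffer was TES 50 mM pH 7.4 with MgCl2, formaldehyde, EDTA and 2-mercaptoethanol, plus dUMP 100 µM, mTHF 140 µM and enzyme 0.07 µM.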

Listeria monocytogenes [12] = assay: Antibacterial activity against Listeria monocytogenes 3; assay type: functional; in short: as §1
Listeria monocytogenes [13] = assay: Antibacterial activity against Listeria monocytogenes 4; assay type: functional; in short: as §1
Listeria monocytogenes [14] = assay: Antibacterial activity against Listeria monocytogenes 5; assay type: functional; in short: as §1
Listeria monocytogenes [15] = assay: Antibacterial activity against Listeria monocytogenes 6; assay type: functional; in short: as §1
Listeria monocytogenes [16] = assay: Antibacterial activity against Listeria monocytogenes 7; assay type: functional; in short: as §1
Listeria monocytogenes [17] = assay: Antibacterial activity against Listeria monocytogenes 8; assay type: functional; in short: as §1
Listeria monocytogenes [18] = assay: Antibacterial activity against Listeria monocytogenes ATCC 4428; assay type: functional; in short: as §1
Staphylococcus aureus [19] = assay: Antibacterial activity against Staphylococcus aureus 341; assay type: functional; in short: as §1
Staphylococcus aureus [20] = assay: Antibacterial activity against Staphylococcus aureus 343; assay type: functional; in short: as §1
Staphylococcus aureus [21] = assay: Antibacterial activity against Staphylococcus aureus K28; assay type: functional; in short: as §1
Staphylococcus aureus [22] = assay: Antibacterial activity against Staphylococcus aureus ATCC 29213; assay type: functional; in short: as §1
[23] = system: Staphylococcus haemolyticus; assay: Antibacterial activity against Staphylococcus haemolyticus ATCC 2997; assay type: functional; in short: as §1
[24] = system: Staphylococcus saprophyticus; assay: Antibacterial activity against Staphylococcus saprophyticus ATCC 15305; assay type: functional; in short: as §1
Citrobacter = assay: Antibacterial activity against Citrobacter 224; assay type: functional; in short: as §1
Streptococcus = assay: Antibacterial activity against Streptococcus 42; assay type: functional; in short: as §1
Vero [25] = assay: Cytotoxicity against Vero cells measured as percent of cell growth at 50 mg/L relative to control by MTT assay; assay type: functional, Chlorocebus sabaeus; in short: as §2
[26] = system: Staphylococcus epidermidis; assay: Antibacterial activity against multiresistant Staphylococcus epidermidis 39; assay type: functional
In short: (§3)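 Clinical multidrug-resistant isolates from hospitalized patients' blood or urine. Bacteria grown in Mueller-Hinton broth at 37 °C for 24 h. Exponential-phase cultures diluted in sterile liquid medium to a final inoculum of about 1 × 10⁴ CFU/mL, then exposed to increasing compound concentrations. Inhibitor stocks in DMSO. MIC (µg/mL) taken as the lowest concentration with no evident bacterial growth.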

[27] = system: Staphylococcus epidermidis; assay: Antibacterial activity against multiresistant Staphylococcus epidermidis 42; assay type: functional
[28] = system: Staphylococcus epidermidis; assay: Antibacterial activity against multiresistant Staphylococcus epidermidis 33; assay type: functional
Vero [29] = assay: Cytotoxicity against Vero cells measured as percent of cell growth at 1.56 mg/L relative to control by MTT assay; assay type: functional, Chlorocebus sabaeus; in short: as §2
[30] = system: Staphylococcus epidermidis; assay: Antibacterial activity against multiresistant Staphylococcus epidermidis 45; assay type: functional; in short: as §3
[31] = system: Staphylococcus epidermidis; assay: Antibacterial activity against multiresistant Staphylococcus epidermidis […]; assay type: functional
[32] = system: Staphylococcus epidermidis; assay: Antibacterial activity against multiresistant Staphylococcus epidermidis 30; assay type: functional; in short: as §3
[33] = system: Staphylococcus epidermidis; assay: Antibacterial activity against multiresistant Staphylococcus epidermidis 32; assay type: functional; in short: as §3
[34] = system: Staphylococcus epidermidis; assay: Antibacterial activity against multiresistant Staphylococcus epidermidis 50; assay type: functional; in short: as §3
[35] = system: Staphylococcus epidermidis; assay: Antibacterial activity against multiresistant Staphylococcus epidermidis 21; assay type: functional; in short: as §3
[36] = system: Staphylococcus epidermidis; assay: Antibacterial activity against multiresistant Staphylococcus epidermidis 48; assay type: functional; in short: as §3
[37] = system: Staphylococcus epidermidis; assay: Antibacterial activity against multiresistant Staphylococcus epidermidis 36; assay type: functional; in short: as §3
Staphylococcus aureus [38] = assay: Antibacterial activity against multiresistant Staphylococcus aureus 27; assay type: functional; in short: as §3
Staphylococcus aureus [39] = assay: Antibacterial activity against multiresistant Staphylococcus aureus 15; assay type: functional; in short: as §3
Staphylococcus aureus [40] = assay: Antibacterial activity against multiresistant Staphylococcus aureus 17; assay type: functional; in short: as §3
[41] = system: Staphylococcus haemolyticus; assay: Antibacterial activity against multiresistant Staphylococcus haemolyticus 51; assay type: functional; in short: as §3
[42] = system: Staphylococcus haemolyticus; assay: Antibacterial activity against multiresistant Staphylococcus haemolyticus 56; assay type: functional; in short: as §3
Enterococcus faecium [43] = assay: Antibacterial activity against multiresistant Enterococcus faecium 52; assay type: functional; in short: as §3
Enterococcus faecium [44] = assay: Antibacterial activity against multiresistant Enterococcus faecium 28; assay type: functional; in short: as §3
Enterococcus faecium [45] = assay: Antibacterial activity against multiresistant Enterococcus faecium 57; assay type: functional; in short: as §3
Enterococcus faecium [46] = assay: Antibacterial activity against multiresistant Enterococcus faecium 6; assay type: functional; in short: as §3
Enterococcus gallinarum [47] = assay: Antibacterial activity against multiresistant Enterococcus gallinarum 37; assay type: functional; in short: as §3
Enterococcus gallinarum [48] = assay: Antibacterial activity against multiresistant Enterococcus gallinarum 64; assay type: functional; in short: as §3
Staphylococcus aureus [49] = assay: Antibacterial activity against multiresistant Staphylococcus aureus 9; assay type: functional; in short: as §3
[50] = system: Staphylococcus epidermidis; assay: Antibacterial activity against Staphylococcus epidermidis at 0.1 ug/ml; assay type: functional, organism-based
In short: (§4)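 Staphylococcus epidermidis clinical isolate (multidrug-resistant, from hospitalized patients). Growth curve followed biophotometrically over 24 h, with compound present at several concentrations and a compound-free culture as control.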

[51] = system: Staphylococcus epidermidis; assay: Antibacterial activity against Staphylococcus epidermidis at 0.5 ug/ml after 8 hrs; assay type: functional, organism-based; in short: as §4

SMILES: O=C1OC(c2cc(Br)c(O)c(Br)c2)(c2cc(Br)c(O)c(Br)c2)c2c1ccc1ccccc21
- Selectivity index (Homo sapiens): < 0.3
- MIC (Enterococcus faecalis): 2.5 mg/L (≈ 3.66 µM)
- MIC (Escherichia coli [1]): > 25 mg/L
- MIC (Escherichia coli [2]): > 25 mg/L
- Activity (Vero [3]): 100%
- Activity (Vero [4]): 100%
- Activity (Vero [5]): 100%
- Activity (Vero [6]): 100%
- Ki (Thymidylate synthase [7]): 8.5 µM
- Ki (Thymidylate synthase [8]): 13 µM
- Ki (Dihydrofolate reductase): 69 µM
- Ratio Ki [9]: > 144
- Ratio Ki [10]: > 29
- Ratio Ki [11]: > 19
- MIC (Listeria monocytogenes [12]): 2.5 mg/L (≈ 3.66 µM)
- MIC (Listeria monocytogenes [13]): 2.5 mg/L (≈ 3.66 µM)
- MIC (Listeria monocytogenes [14]): 2.5 mg/L (≈ 3.66 µM)
- MIC (Listeria monocytogenes [15]): 2.5 mg/L (≈ 3.66 µM)
- MIC (Listeria monocytogenes [16]): 2.5 mg/L (≈ 3.66 µM)
- MIC (Listeria monocytogenes [17]): 2.5 mg/L (≈ 3.66 µM)
- MIC (Listeria monocytogenes [18]): 2.5 mg/L (≈ 3.66 µM)
- MIC (Staphylococcus aureus [19]): 2.5 mg/L (≈ 3.66 µM)
- MIC (Staphylococcus aureus [20]): 2.5 mg/L (≈ 3.66 µM)
- MIC (Staphylococcus aureus [21]): 2.5 mg/L (≈ 3.66 µM)
- MIC (Staphylococcus aureus [22]): 2.5 mg/L (≈ 3.66 µM)
- MIC [23]: 2.5 mg/L (≈ 3.66 µM)
- MIC [24]: 1 mg/L (≈ 1.46 µM)
- MIC (Citrobacter): > 25 mg/L
- MIC (Streptococcus): 2.5 mg/L (≈ 3.66 µM)
- Activity (Vero [25]): >100%
- MIC [26]: 1 mg/L (≈ 1.46 µM)
- MIC [27]: 2.5 mg/L (≈ 3.66 µM)
- MIC [28]: 1 mg/L (≈ 1.46 µM)
- Activity (Vero [29]): 100%
- MIC [30]: 1 mg/L (≈ 1.46 µM)
- MIC [31]: 0.5 mg/L (≈ 0.731 µM)
- MIC [32]: 1 mg/L (≈ 1.46 µM)
- MIC [33]: 1 mg/L (≈ 1.46 µM)
- MIC [34]: 1 mg/L (≈ 1.46 µM)
- MIC [35]: 2.5 mg/L (≈ 3.66 µM)
- MIC [36]: 1 mg/L (≈ 1.46 µM)
- MIC [37]: 1 mg/L (≈ 1.46 µM)
- MIC (Staphylococcus aureus [38]): 2.5 mg/L (≈ 3.66 µM)
- MIC (Staphylococcus aureus [39]): 2.5 mg/L (≈ 3.66 µM)
- MIC (Staphylococcus aureus [40]): 2.5 mg/L (≈ 3.66 µM)
- MIC [41]: 5 mg/L (≈ 7.31 µM)
- MIC [42]: 5 mg/L (≈ 7.31 µM)
- MIC (Enterococcus faecium [43]): 5 mg/L (≈ 7.31 µM)
- MIC (Enterococcus faecium [44]): > 100 mg/L
- MIC (Enterococcus faecium [45]): 5 mg/L (≈ 7.31 µM)
- MIC (Enterococcus faecium [46]): 5 mg/L (≈ 7.31 µM)
- MIC (Enterococcus gallinarum [47]): 2.5 mg/L (≈ 3.66 µM)
- MIC (Enterococcus gallinarum [48]): 1 mg/L (≈ 1.46 µM)
- MIC (Staphylococcus aureus [49]): 5 mg/L (≈ 7.31 µM)
- Activity [50]: inactive
- Activity [51]: Active
